Measured values published in ChEMBL document CHEMBL4177560, “Functional evaluation of synthetic flavonoids and chalcones for potential antiviral and anticancer properties” (Bioorg Med Chem Lett, 2017).
Converted amounts (≈) assume the structure as drawn. The source made the active and inactive calls. The rule behind the calls is not given here.

Experiments:
[1] = biological target: Serine/threonine-protein kinase mTOR (Homo sapiens) (UniProt P42345); assay: Inhibition of mTOR signaling pathway in human GS5 cells infected with HCV genotype 1b assessed as reduction in ratio of viral NS3 to cellular GAPDH protein level at 10 uM after 72 hrs by Western blot analysis; type: cell-based
How it was run: (§1)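 SGR2a (genotype 2a) or GS5 (genotype 1b) replicon cells were treated for 72 h, either at a single 10 μM dose or at increasing concentrations. Extracted proteins were blotted for NS3 and GAPDH, and blots plus repeats were quantified densitometrically as NS3:GAPDH ratio versus DMSO control (100%).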

[2] = biological target: Serine/threonine-protein kinase mTOR (Homo sapiens) (UniProt P42345); assay: Inhibition of mTOR signaling pathway in human Huh7.5 cells infected with FLAG-tagged HCV genotype 2a JFH-1 assessed as reduction in ratio of viral NS3 to cellular GAPDH protein level up to 50 uM after 72 hrs by Western blot analysis; type: cell-based
How it was run: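 Huh7.5 cells were infected with genotype 2a JFH1-FLAG and co-treated at up to 50 μM for 72 h. NS3 and GAPDH were read by Western blot, and the NS3:GAPDH ratio was expressed relative to DMSO-treated cells.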

[3] = biological target: Serine/threonine-protein kinase mTOR (Homo sapiens) (UniProt P42345); assay: Inhibition of mTOR signaling pathway (unknown origin) in sub-genomic replicon 2A cells assessed as reduction in ratio of viral NS3 to cellular GAPDH protein level at 10 uM after 72 hrs by Western blot analysis; how it was run: as §1
[4] = biological target: Serine/threonine-protein kinase mTOR (Homo sapiens) (UniProt P42345); assay: Inhibition of mTOR signaling pathway (unknown origin) in human GS5 cells infected with HCV genotype 1b assessed as reduction in ratio of viral NS3 to cellular GAPDH protein level at 0.5 to 1 uM after 72 hrs by Western blot analysis relative to control; type: cell-based; how it was run: as §1
[5] = tested on: Hepatitis C virus; assay: Antiviral activity against HCV genotype 1b infected in human GS5 cells assessed as reduction in viral RNA level at 0.1 to 10 uM after 72 hrs by qPCR analysis; type: functional, organism-based; details: Hepacivirus hominis
How it was run: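 GS5 genotype 1b replicon cells were treated for 72 h across 0.1–10 μM. Total RNA was extracted, and HCV RNA and GAPDH mRNA were quantified by qPCR with HCV-specific primers.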

[6] = biological target: Serine/threonine-protein kinase mTOR (Homo sapiens) (UniProt P42345); assay: Inhibition of mTOR signaling pathway (unknown origin) in sub-genomic replicon 2A cells assessed as reduction in ratio of viral NS3 to cellular GAPDH protein level at 5 uM after 72 hrs by Western blot analysis relative to control; how it was run: as §1
[7] = biological target: Serine/threonine-protein kinase mTOR (Homo sapiens) (UniProt P42345); assay: Inhibition of mTOR signaling pathway (unknown origin) in human GS5 cells infected with HCV genotype 1b assessed as reduction in ratio of viral NS3 to cellular GAPDH protein level at 5 uM after 72 hrs by Western blot analysis relative to control; type: cell-based; how it was run: as §1
[8] = biological target: Serine/threonine-protein kinase mTOR (Homo sapiens) (UniProt P42345); assay: Inhibition of mTOR signaling pathway (unknown origin) in sub-genomic replicon 2A cells assessed as reduction in ratio of viral NS3 to cellular GAPDH protein level at 0.5 to 1 uM after 72 hrs by Western blot analysis relative to control; how it was run: as §1
[9] = tested on: Hepatitis C virus; assay: Antiviral activity against HCV genotype 2a infected in human Huh7.5 cells assessed as reduction in viral RNA level at 0.1 to 10 uM after 72 hrs by qPCR analysis; type: functional, organism-based; details: Hepacivirus hominis
[10] = tested on: Hepatitis C virus; assay: Antiviral activity against HCV genotype 2a infected in human Huh7.5 cells electroporated with viral RNA assessed as […] reduction in ratio of viral NS3 to cellular GAPDH protein level up to 50 uM after 72 hrs by Western blot analysis; details: Hepacivirus hominis
[11] = biological target: Serine/threonine-protein kinase mTOR (Homo sapiens) (UniProt P42345); assay: Inhibition of mTOR signaling pathway (unknown origin) in sub-genomic replicon 2A cells assessed as reduction in ratio of phosphorylated rps6 protein level to rps6 protein level after 72 hrs by Western blot analysis
How it was run: (§2)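 SGR2a replicon cells were incubated with increasing compound concentrations for 72 h. Western blots were run for total rps6, phospho-rps6, phospho-S6K1 and GAPDH, and blots plus repeats were quantified as p-rps6 relative to GAPDH or to total rps6.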

[12] = biological target: Serine/threonine-protein kinase mTOR (Homo sapiens) (UniProt P42345); assay: Inhibition of mTOR signaling pathway in human Huh7.5 cells assessed as reduction in rps6 protein levels at 0.5 to 10 uM after 72 hrs by Western blot analysis; type: cell-based
How it was run: (§3)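 Naïve, HCV-free Huh7.5 cells were incubated with increasing compound concentrations. Western blot analysis covered phospho-rps6, total rps6, S6K1 and actin.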

[13] = biological target: Serine/threonine-protein kinase mTOR (Homo sapiens) (UniProt P42345); assay: Inhibition of mTOR signaling pathway (unknown origin) in sub-genomic replicon 2A cells assessed as reduction in ratio of phosphorylated rps6 protein level to rps6 protein level at 0.5 to 10 uM after 72 hrs by Western blot analysis relative to control; how it was run: as §2
[14] = biological target: Serine/threonine-protein kinase mTOR (Homo sapiens) (UniProt P42345); assay: Inhibition of mTOR signaling pathway (unknown origin) in sub-genomic replicon 2A cells assessed as reduction in ratio of phosphorylated S6K1 protein level at 0.1 uM after 72 hrs by Western blot analysis; how it was run: as §2
[15] = biological target: Serine/threonine-protein kinase mTOR (Homo sapiens) (UniProt P42345); assay: Inhibition of mTOR signaling pathway in human Huh7.5 cells assessed as reduction in S6K1 levels at 0.5 to 10 uM after 72 hrs by Western blot analysis; type: cell-based; how it was run: as §3
[16] = tested on: MCF7; assay: Inhibition of estradiol-induced proliferation in human MCF7 cells after 72 hrs by Cell-titer-Glo assay; type: functional, cell-based; details: MCF7, 72 h
[17] = tested on: Ishikawa; assay: Inhibition of estradiol-induced proliferation in human Ishikawa cells after 72 hrs by Cell-titer-Glo assay; type: functional, cell-based
[18] = tested on: MDA-MB-231; assay: Inhibition of estradiol-induced proliferation in human MDA-MB-231 cells after 72 hrs by Cell-titer-Glo assay; type: functional, cell-based; details: MDA-MB-231, 72 h

Row | SMILES | inhibition [1] | inhibition [2] | inhibition [3] | IC50 [16] | further results
1 | CCCCCc1c(OC)cc(OC)c(C(=O)C#Cc2cc(OC)c(OC)c(OC)c2)c1O | Active | inactive | Active | – | –
2 | CC/C(=C(\c1ccc(O)cc1)c1ccc(OCCN(C)C)cc1)c1ccccc1 [AFIMOXIFENE] | – | – | – | 0.95 µg/mL (≈ 2.45 µM) | –
3 | COc1ccc(-c2oc3c(Cl)cc(Cl)cc3c(=O)c2O)cc1OC | – | inactive | – | > 36.7 µg/mL | IC50 [17]: > 36.7 µg/mL; IC50 [18]: > 36.7 µg/mL
4 | COc1ccc(-c2oc3c(Br)cc(Br)cc3c(=O)c2O)cc1OC | – | inactive | – | – | –
5 | COc1cc(-c2cc(=O)c3cc(Cl)cc(Cl)c3o2)cc(OC)c1OC | – | inactive | – | – | –
6 | COc1cc(-c2oc3c(Br)cc(Br)cc3c(=O)c2O)cc(OC)c1OC | – | inactive | – | – | –
7 | COc1cc(-c2oc3c(Cl)cc(Cl)cc3c(=O)c2O)cc(OC)c1OC | – | inactive | – | – | –
8 | COc1ccc(-c2cc(=O)c3cc(Br)cc(Br)c3o2)cc1OC | – | inactive | – | – | –
9 | Cl.O=C(c1ccc(OCCN2CCCCC2)cc1)c1c(-c2ccc(O)cc2)sc2cc(O)ccc12 [RALOXIFENE HYDROCHLORIDE] | – | – | – | 0.98 µg/mL | IC50 [17]: 10.5 µg/mL; IC50 [18]: 11.2 µg/mL

Second part, led by results:

Row | inhibition [1] | inhibition [2] | inhibition [3] | IC50 [16] | SMILES | further results
10 | Active | Active | Active | – | COc1cc(O)c(C(=O)C#Cc2cc(OC)c(OC)c(OC)c2)c(OC)c1 | inhibition [4]: inactive; Activity [5]: inactive; inhibition [6]: 50%; inhibition [7]: 50%; inhibition [8]: inactive; Activity [9]: Active; Activity [10]: inactive; inhibition [11]: Active
11 | Active | Active | Active | – | COc1ccc(C#CC(=O)c2cc(Br)cc(Br)c2O)cc1OC | inhibition [12]: Active; inhibition [13]: 50%; inhibition [4]: inactive; inhibition [6]: 50%; inhibition [7]: 50%; inhibition [8]: inactive; Activity [9]: Active; Activity [10]: inactive; inhibition [14]: Active; inhibition [15]: Active
12 | – | inactive | – | – | COc1cc(-c2oc3c([N+](=O)[O-])cc(C)cc3c(=O)c2O)cc(OC)c1OC | –
13 | – | inactive | – | – | COc1cc(-c2cc(=O)c3cc(C)cc([N+](=O)[O-])c3o2)cc(OC)c1OC | –
14 | – | inactive | – | > 35.7 µg/mL | COc1ccc(-c2oc3c([N+](=O)[O-])cc(C)cc3c(=O)c2O)cc1OC | IC50 [17]: > 35.7 µg/mL; IC50 [18]: > 35.7 µg/mL
15 | Active | Active | Active | – | COc1cc(OC)c(C(=O)C#Cc2cc(OC)c(OC)c(OC)c2)c(O)c1C | –
16 | – | inactive | – | – | COc1ccc(-c2cc(=O)c3cc(C)cc([N+](=O)[O-])c3o2)cc1OC | –
17 | Active | Active | Active | – | COc1cc(C#CC(=O)c2cc(Cl)cc(Cl)c2O)cc(OC)c1OC | –
18 | Active | Active | Active | 2.24 µg/mL (≈ 6.56 µM) | COc1ccc(C#CC(=O)c2cc(C)cc([N+](=O)[O-])c2O)cc1OC | IC50 [17]: 1.43 µg/mL (≈ 4.19 µM); IC50 [18]: 0.99 µg/mL (≈ 2.9 µM); Activity [10]: inactive
19 | Active | Active | Active | 3.3 µg/mL (≈ 9.4 µM) | COc1ccc(C#CC(=O)c2cc(Cl)cc(Cl)c2O)cc1OC | inhibition [4]: inactive; IC50 [17]: 5.85 µg/mL (≈ 16.7 µM); inhibition [6]: Active; inhibition [7]: Active; IC50 [18]: 1.98 µg/mL (≈ 5.64 µM); inhibition [8]: inactive; Activity [10]: inactive
